# Source: PubChem
# Shown are actives, neighbours in structure and some others; about 3.7% of the full set was active somewhere.
# TAAR1 agonist: agonists of human TAAR1. 360,000 tested, 0.99% active. activation, % at 3 µM. Q96RJ0. AID 624467. CHO RD-HGA16 TAAR1, Fluo-8 calcium fluorescence; vehicle wells 0%, saturating PEA agonist 100%;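 active = activation above the mean activation of all test compounds in the run plus 3 SD, cut at about 38% in these data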
# Target sequence (Q96RJ0 whole entry, looked up): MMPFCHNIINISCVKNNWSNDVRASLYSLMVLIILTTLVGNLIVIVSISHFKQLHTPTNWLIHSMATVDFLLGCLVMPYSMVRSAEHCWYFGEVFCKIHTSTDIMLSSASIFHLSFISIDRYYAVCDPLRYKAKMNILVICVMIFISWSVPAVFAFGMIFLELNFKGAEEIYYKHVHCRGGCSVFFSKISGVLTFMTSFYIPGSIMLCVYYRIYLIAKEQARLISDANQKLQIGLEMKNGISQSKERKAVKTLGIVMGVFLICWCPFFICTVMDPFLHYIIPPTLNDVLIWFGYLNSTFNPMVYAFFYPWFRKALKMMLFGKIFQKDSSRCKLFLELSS
#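 Test system: RD-HGA16 (CHO) cells co-expressing Gα16 and hTAAR1; dosing: one-point dosing at 3 µM (nominal); timing: 17-24 h seeding, 75 min 37 °C dye, 30 min RT; signal: kinetic Fluo-8 calcium fluorescence; read-out basis: % activation relative to PEA EC100 response; controls: DMSO and PEA EC100; replicates: n 1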
# NS3 helicase inh: HCV NS3 helicase inhibition | 290,000 tested, 0.56% active | inhibition, % at 10.9 µM | NS3 helicase DNA unwinding, Cy5 molecular beacon fluorescence;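 active = inhibition above the mean of all tested compounds plus 3 SD, set per campaign, cut at about 35% in these data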;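 also: 0% = DMSO wells and 100% = thioflavine S control wells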
#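 Control set: DMSO versus 110 µM thioflavine S; Material: NS3 helicase fragment of HCV; Measured by: Cy5 fluorescence at 0 and 60 min, beacon hairpin quenching; Read-out basis: percent inhibition from t60/t0 fluorescence ratio; Times: reaction time 60 min, 25 °C; Repeats: single replicate; Compound dosing: single dose, 10.9 µM nominal final, DMSO 0.8% final.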
# TAAR1 antagonist: human TAAR1 antagonism; CHO RD-HGA16 TAAR1, Fluo-8 calcium fluorescence, antagonist; inhibition, % at 3 µM; Q96RJ0; 360,000 tested, 1.5% active;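 active = inhibition above a per-plate cutoff, the mean inhibition of test compounds on that plate plus 3 SD, cut at about 49% in these data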;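 also: 0% = DMSO plus EC80 beta-PEA response and 100% = DMSO alone without agonist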
#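 Test system – hTAAR1-expressing CHO RD-HGA16 cells, Gα16-coupled · Also added – β-PEA at EC80 concentration, post-compound challenge · Compound – 3 µM, single point · Incubation – dye loading 75 min at 37 °C, then 30 min room temperature · Measured by – Fluo-8 intracellular calcium dye fluorescence, real-time kinetic reads · Benchmarks – vehicle and agonist controls · Replicates – singlicate, one well per test compound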
# rCAG RNA binder: binds r(CAG) RNA repeats. 370,000 tested, 1.3% active. r(CAG) RNA repeat, TO-PRO-1 dye displacement fluorescence. AID 651821. inhibition, % at 3 µM;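 active = inhibition above the plate cutoff, the mean of all test compounds on that plate plus 3 SD, cut at about 35% in these data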;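 also: 0% = DMSO alone and 100% = 100 µM mitoxantrone as full dye displacement; higher means more dye released from RNA so lower well fluorescence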
# core dimer inh: HCV core protein dimerization inhibition; TR-FRET GST/Flag-core106 dimerization, 1536-well; inhibition, % at 5 µM; 300,000 tested, 0.33% active; AID 1899;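 active = inhibition above the mean of all tested compounds plus 3 SD, set per screening campaign, cut at about 45% in these data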
#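 Material: Tagged HCV core106 pair (GST and Flag) | Amount: GST-core106 13.5 nM, Flag-core106 17 nM | Medium: KF-containing HEPES buffer, pH 7.45, DTT, CHAPS, BSA | Reagent: Eu donor and XL665 acceptor anti-tag antibodies | Schedule: 4 h at 22.5 °C | Technique: Time-resolved FRET, ex 340 nm, em 617 and 671 nm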
# An asterisk follows results filed as active; · = no result given.
SMILES,TAAR1 agonist,NS3 helicase inh,TAAR1 antagonist,rCAG RNA binder,core dimer inh
CC(Oc1ccc(C#N)cc1)C(=O)Nc1ccc(-n2cnnn2)cc1 (stereo not drawn),44*,·,17,5,·
N#C/C=C(/N)N1CCN(c2ccc(Cl)c(Cl)c2)CC1,38*,-2,17,4,5
FC(F)(F)c1cccc(Cn2ccc3ccc(-c4ccc5ccn(Cc6cccc(C(F)(F)F)c6)c5c4)cc32)c1,·,·,·,11,·
C=CC[C@H](CC(=O)N(CCO)Cc1ccccc1)C(=O)NC[C@H](OC(=O)[C@@H](CC=C)CC(=O)OC(C)(C)C)c1ccccc1,13,·,49*,-8,·
COc1ccc(OC)c(CCNC(=O)c2cccc(NC(=O)C3=C(C)OCCS3)c2)c1,10,3,57*,-2,11
C=C/C(C)=C/C[C@H]1C(=C)CCC2[C@](C)(C(=O)O)CCC[C@@]21C (stereo partly drawn),·,·,·,·,-6
Cc1ccc(C(=O)n2ccc3ccc(-c4ccc5ccn(Cc6ccccc6)c5c4)cc32)cc1,·,·,·,15,·
Cc1cccc(/C=N/NC(=O)c2cc(Br)ccc2OCc2ccccc2)n1,17,4,39,-1,3
COC(=O)C1CN(CCO)CCS(=O)(=O)N1Cc1cn(Cc2ccccc2Br)nn1 (stereo not drawn),·,·,·,2,·
O=C(Nc1ccc(Cl)c(Cl)c1)C1CCN(c2ncccn2)CC1,·,·,·,0,·
Cc1ccc(C)c(OCCCN2CCc3ccccc3C2)c1,39*,-14,-13,-8,-3
COC(=O)[C@H]1C[C@@]2(N3CCCC3)c3ccccc3N[C@H]2N1S(=O)(=O)c1ccc([N+](=O)[O-])cc1,·,·,·,10,·
COc1ccc(N2C(=O)c3n[nH]c(C)c3C2c2cccc(C(F)(F)F)c2)cc1 (stereo not drawn),3,·,-18,0,·
O=C(Nc1nc2ccccc2s1)c1ccc2sc([C@H]3C[C@H](O)[C@@H](CO)O3)nc2c1,10,·,50*,9,·
O=C(CCc1ccccc1)N[C@H]1/C(=N/O)CCC[C@]12C(=O)N(Cc1ccccc1)c1ccccc12,·,·,·,7,·
COc1ccc(-n2c(SCC(=O)NNC(=S)Nc3ccc(C)cc3)nnc2-c2ccccc2)cc1,·,·,·,30,·
C=CCC[C@@H](Cc1ccc(F)cc1)C(=O)OC[C@@H](Cc1c[nH]c2ccccc12)NC(=O)[C@H](CC=C)CC(=O)N(CCO)Cc1ccccc1,5,·,60*,2,·
CC1(C)S[C@@H]2C(C(=O)OCc3ccccc3)NC(=O)N2C1C(=O)OCc1ccccc1 (stereo partly drawn),9,·,51*,-2,-10
COc1cc(C(=O)NN=C2c3ccccc3-c3ccccc32)cc(OC)c1OC,4,·,9,4,·
CCNC(=O)O[C@@H]1C=C[C@@H](C#Cc2ccc(C(C)(C)C)cc2)O[C@@H]1COC(C)=O,0,·,2,3,·
Cn1c(Cc2cccs2)nnc1SCC(=O)Nc1ccc2c(c1)OCO2,·,·,·,1,·
O=C(COC(=O)c1ccccc1Nc1cccc(C(F)(F)F)c1)NCc1ccco1,-2,25,-6,9,64*
Cc1ccc(-c2csc(C3=C(O)CN(NC(=O)c4ccc([N+](=O)[O-])cc4)C3=N)n2)cc1,2,5,-7,5,48*
CCCCN1CCS(=O)(=O)N(Cc2cn(Cc3ccccc3Br)nn2)C(C(=O)OC)C1 (stereo not drawn),·,·,·,0,·
CCn1c(=O)c(C(=O)NNC(=O)c2ccccc2Br)c(O)c2ccccc21,46*,4,8,8,-9
SMILES,TAAR1 agonist,NS3 helicase inh,TAAR1 antagonist,rCAG RNA binder,core dimer inh
N=c1c(C(=O)NCc2ccco2)cc2c(=O)n3ccccc3nc2n1Cc1ccc(Cl)cc1,-2,25,-20,0,67*
COc1ccc(Cc2nnc(NC(=O)c3ccc(OC)c(OC)c3)s2)cc1OC,1,1,-13,-1,0
COc1ccc2c(c1)CC/C(=C\c1ccc(OC)c(Cn3nc(C)cc3C)c1)C2=O,44*,-5,23,-5,17
C=CC[C@@H](CC(=O)N[C@H](CO)Cc1ccccc1)C(=O)N[C@@H](COC(=O)[C@H](CC=C)CC(=O)OC(C)(C)C)Cc1ccccc1,13,·,50*,-9,·
O=C(Nc1ccc(N2CCN(C(=O)c3ccccc3F)CC2)cc1)c1cncc(Br)c1,8,-6,52*,0,-1
CC(=O)n1cc([C@@H]2C=C(C(=O)N3CCN(C)CC3)O[C@H](OCc3ccc(CO)cc3)C2)c2ccccc21,11,·,14,-2,-9
O=C(Cn1cnc2sc(-c3ccccc3)cc2c1=O)NCc1ccco1,5,13,-8,10,65*
Cc1ccccc1CCNC(=O)CCn1ccc2cc(S(=O)(=O)N3CCCC3)ccc21,44*,2,-3,2,3
CCOC(=O)C1CCCN(CC(=O)Nc2c(F)c(F)c(F)c(F)c2F)C1 (stereo not drawn),5,-7,-1,-3,-10
O=C(NCc1ccco1)c1c2c(nc3ccccc13)CCC2,1,13,8,20,91*
CC(=O)c1ccc(NC(=O)COC(=O)c2c3c(nc4ccccc24)/C(=C\c2cccs2)CCC3)cc1,8,6,58*,14,14
NS(=O)(=O)c1ccc(CCNC(=O)c2cc(-c3ccccc3)nc3ccccc23)cc1,7,13,45,8,-21
CCOc1ccc(-c2cc(C(=O)N3CCN(c4ccccn4)CC3)c3ccccc3n2)cc1,11,-3,31,-1,8
Cc1ccc(/C=N/NC(=O)c2nnn(-c3nonc3N)c2C(C)C)s1,47*,11,-1,1,2
COc1cccc(Nc2nc(C(N)CCc3ccccc3)cs2)n1 (stereo not drawn),45*,·,22,18,·
O=C(N/N=C/c1ccc(C(=O)O)cc1)C1=NNC(c2ccccc2)(c2ccccc2)C1,3,14,-4,15,8
C=CCNC(=O)/C(C#N)=C/c1ccccc1OCc1ccc(C(=O)OC)cc1,5,-14,49*,-5,4
CCCNC(=O)c1ccc(CN2CCc3ccccc3C2)cc1,6,-2,6,-8,6
Cc1ccc(-c2c(C(=O)Nc3ccccc3C)c(C)[nH]c(=S)c2C#N)o1,1,39*,-10,25,41
CC1CCCN(CCCNS(=O)(=O)c2cc3c(cc2Br)CCN3C(=O)C2CC2)C1 (stereo not drawn),·,·,·,6,·
COc1ccc(C(=O)CSc2nnc(-c3ccc(C(C)(C)C)cc3)n2C)cc1,·,·,·,6,·
